Assay results as given in ChEMBL document CHEMBL1137547, “Synthesis and antifungal activities of novel 2-aminotetralin derivatives” (2007).
In brackets after ≈: the same amount, converted by molar mass.

Columns and labels:
Assay type in all cases: functional
Candida albicans = assay: Antifungal activity against Candida albicans after 24 hrs
Procedure, shortened: (§1)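 Candida yeasts were tested by NCCLS microdilution in RPMI 1640 buffered with 0.165 M MOPS and incubated at 35 °C. Compounds were dissolved in DMSO and serially diluted in medium. Isolates came from ATCC or the clinic. The MIC was read at 24 h as the lowest concentration achieving ≥80% growth inhibition versus the control.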

Cryptococcus neoformans = assay: Antifungal activity against Cryptococcus neoformans after 72 hrs
Procedure, shortened: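 Cryptococcus neoformans was tested by NCCLS serial dilution in MOPS-buffered (0.165 M) RPMI 1640 at 35 °C. Compounds were dissolved in DMSO and diluted in medium. The MIC was read at 72 h as the lowest concentration giving turbidity inhibition of ≥80% relative to the growth control.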

Aspergillus fumigatus = assay: Antifungal activity against Aspergillus fumigatus
Procedure, shortened: (§2)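 NCCLS broth serial dilution in RPMI 1640 buffered with 0.165 M MOPS. Compounds were dissolved in DMSO and serially diluted in medium. Strains came from ATCC or clinical isolates. The growth MIC for filamentous fungi was read at 7 d, taken as the lowest concentration giving ≥80% turbidity inhibition versus the growth control.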

Candida parapsilosis = assay: Antifungal activity against Candida parapsilosis after 24 hrs; conditions: Lodderomyces parapsilosis; procedure, shortened: as §1
Microsporum = assay: Antifungal activity against Microsporum gypseum
Procedure, shortened: (§3)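 Dermatophytes were tested by NCCLS serial dilution in RPMI 1640 with 0.165 M MOPS and incubated at 28 °C. Compounds were dissolved in DMSO and diluted in medium. Strains came from ATCC or clinical isolates. The MIC was read at 7 d as the lowest concentration reducing turbidity by ≥80% relative to the drug-free control.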

Fonsecaea compacta = assay: Antifungal activity against Fonsecaea compacta; procedure, shortened: as §2
Trichophyton rubrum = assay: Antifungal activity against Trichophyton rubrum; procedure, shortened: as §3

Row | Compound | MIC (Candida albicans) [µM] | MIC (Cryptococcus neoformans) [µM] | MIC (Aspergillus fumigatus) [µM] | MIC (Candida parapsilosis) [µM] | MIC (Microsporum) [µM] | MIC (Fonsecaea compacta) [µM] | MIC (Trichophyton rubrum) [µM]
1 | CCCCCCCCCCCCCCCCCCNC1CCc2cc(OC)ccc2C1 (stereo not drawn) | 64 (≈ 27.5 µg/mL) | > 64 | > 64 | > 64 | > 64 | > 64 | 8 (≈ 3.44 µg/mL)
2 | CCCCCCCCCCCCCCCCCCNC1CCc2ccc(OC)cc2C1 (stereo not drawn) | > 64 | > 64 | > 64 | > 64 | 64 (≈ 27.5 µg/mL) | > 64 | 8 (≈ 3.44 µg/mL)
3 | CCCCCCCCCCCCCCCCCCNC1CCc2cccc(OC)c2C1 (stereo not drawn) | > 64 | 64 (≈ 27.5 µg/mL) | > 64 | > 64 | 64 (≈ 27.5 µg/mL) | > 64 | 2 (≈ 0.859 µg/mL)
4 | CCCCCCCCCCCCCCCCCCNC1CCc2c(O)cccc2C1 (stereo not drawn) | 64 (≈ 26.6 µg/mL) | > 64 | > 64 | > 64 | > 64 | > 64 | 16 (≈ 6.65 µg/mL)
5 | CCCCCCCCCCCCCCCCCCNC1CCc2ccc(O)cc2C1 (stereo not drawn) | 16 (≈ 6.65 µg/mL) | > 64 | > 64 | > 64 | > 64 | 64 (≈ 26.6 µg/mL) | 2 (≈ 0.831 µg/mL)
6 | Oc1ccc2c(c1)CCC(NCc1ccccc1)C2 (stereo not drawn) | 64 (≈ 16.2 µg/mL) | > 64 | > 64 | > 64 | > 64 | > 64 | 8 (≈ 2.03 µg/mL)
7 | Oc1cccc2c1CCC(Nc1ccccc1)C2 (stereo not drawn) | > 64 | > 64 | > 64 | > 64 | > 64 | > 64 | 8 (≈ 1.91 µg/mL)
8 | Oc1cccc2c1CCC(NCc1ccccc1)C2 (stereo not drawn) | 64 (≈ 16.2 µg/mL) | > 64 | > 64 | > 64 | > 64 | > 64 | 0.125 (≈ 0.0317 µg/mL)
9 | COc1ccc(NC2CCc3cccc(OC)c3C2)cc1 (stereo not drawn) | > 64 | > 64 | > 64 | > 64 | 16 (≈ 4.53 µg/mL) | > 64 | 32 (≈ 9.07 µg/mL)
10 | COc1cccc2c1CCC(Nc1ccccc1)C2 (stereo not drawn) | > 64 | > 64 | > 64 | > 64 | 32 (≈ 8.11 µg/mL) | > 64 | 2 (≈ 0.507 µg/mL)
11 | COc1ccc2c(c1)CCC(Nc1ccccc1)C2 (stereo not drawn) | > 64 | > 64 | > 64 | > 64 | 32 (≈ 8.11 µg/mL) | > 64 | 0.5 (≈ 0.127 µg/mL)
12 | COc1ccc(NC2CCc3ccc(O)cc3C2)cc1 (stereo not drawn) | > 64 | > 64 | > 64 | 64 (≈ 17.2 µg/mL) | 32 (≈ 8.62 µg/mL) | > 64 | 0.5 (≈ 0.135 µg/mL)
13 | COc1ccc2c(c1)CC(Nc1ccccc1)CC2 (stereo not drawn) | > 64 | 64 (≈ 16.2 µg/mL) | > 64 | > 64 | 64 (≈ 16.2 µg/mL) | > 64 | 4 (≈ 1.01 µg/mL)
14 | Oc1cccc2c1CC(Nc1ccccc1)CC2 (stereo not drawn) | > 64 | 32 (≈ 7.66 µg/mL) | > 64 | > 64 | 32 (≈ 7.66 µg/mL) | 64 (≈ 15.3 µg/mL) | 4 (≈ 0.957 µg/mL)
15 | COc1cccc2c1CC(Nc1ccccc1)CC2 (stereo not drawn) | > 64 | > 64 | > 64 | > 64 | 32 (≈ 8.11 µg/mL) | > 64 | 4 (≈ 1.01 µg/mL)
16 | COc1ccc(NC2CCc3cccc(O)c3C2)cc1 (stereo not drawn) | > 64 | > 64 | > 64 | > 64 | 16 (≈ 4.31 µg/mL) | > 64 | 2 (≈ 0.539 µg/mL)
17 | COc1ccc2c(c1)CC(NCc1ccccc1)CC2 (stereo not drawn) | 64 (≈ 17.1 µg/mL) | > 64 | > 64 | > 64 | > 64 | > 64 | 4 (≈ 1.07 µg/mL)
18 | Oc1ccc2c(c1)CC(NCc1ccccc1)CC2 (stereo not drawn) | 64 (≈ 16.2 µg/mL) | > 64 | > 64 | > 64 | > 64 | > 64 | 16 (≈ 4.05 µg/mL)
19 | COc1ccc(NC2CCc3cc(O)ccc3C2)cc1 (stereo not drawn) | > 64 | 64 (≈ 17.2 µg/mL) | > 64 | 64 (≈ 17.2 µg/mL) | 16 (≈ 4.31 µg/mL) | > 64 | 0.5 (≈ 0.135 µg/mL)
20 | COc1ccc2c(c1)CC(Nc1ccc(Cl)cc1)CC2 (stereo not drawn) | > 64 | > 64 | > 64 | > 64 | 16 (≈ 4.6 µg/mL) | > 64 | 16 (≈ 4.6 µg/mL)
21 | COc1ccc(NC2CCc3c(cccc3OC)C2)cc1 (stereo not drawn) | > 64 | > 64 | > 64 | > 64 | 8 (≈ 2.27 µg/mL) | > 64 | 2 (≈ 0.567 µg/mL)
22 | COc1cccc2c1CCC(Nc1ccc(Cl)cc1)C2 (stereo not drawn) | > 64 | > 64 | > 64 | > 64 | 16 (≈ 4.6 µg/mL) | > 64 | 2 (≈ 0.576 µg/mL)
23 | COc1cccc2c1CCC(NCc1ccccc1)C2 (stereo not drawn) | 32 (≈ 8.56 µg/mL) | 64 (≈ 17.1 µg/mL) | > 64 | > 64 | 64 (≈ 17.1 µg/mL) | 32 (≈ 8.56 µg/mL) | 16 (≈ 4.28 µg/mL)

Now from value to molecule:

Row | MIC (Candida albicans) [µM] | MIC (Cryptococcus neoformans) [µM] | MIC (Aspergillus fumigatus) [µM] | MIC (Candida parapsilosis) [µM] | MIC (Microsporum) [µM] | MIC (Fonsecaea compacta) [µM] | MIC (Trichophyton rubrum) [µM] | Compound
24 | 64 (≈ 16.2 µg/mL) | > 64 | > 64 | > 64 | 32 (≈ 8.11 µg/mL) | 32 (≈ 8.11 µg/mL) | 0.5 (≈ 0.127 µg/mL) | Oc1cccc2c1CC(NCc1ccccc1)CC2 (stereo not drawn)
25 | 32 (≈ 13.3 µg/mL) | > 64 | > 64 | > 64 | 64 (≈ 26.6 µg/mL) | > 64 | 8 (≈ 3.33 µg/mL) | CCCCCCCCCCCCCCCCCCNC1CCc2cc(O)ccc2C1 (stereo not drawn)
26 | > 64 | > 64 | > 64 | > 64 | 4 (≈ 1.07 µg/mL) | > 64 | 32 (≈ 8.56 µg/mL) | COc1cccc2c1CC(NCc1ccccc1)CC2 (stereo not drawn)
27 | > 64 | > 64 | > 64 | > 64 | 16 (≈ 4.6 µg/mL) | > 64 | 1 (≈ 0.288 µg/mL) | COc1ccc2c(c1)CCC(Nc1ccc(Cl)cc1)C2 (stereo not drawn)
28 | 32 (≈ 7.66 µg/mL) | 16 (≈ 3.83 µg/mL) | > 64 | > 64 | 16 (≈ 3.83 µg/mL) | 32 (≈ 7.66 µg/mL) | 8 (≈ 1.91 µg/mL) | Oc1ccc2c(c1)CC(Nc1ccccc1)CC2 (stereo not drawn)
29 | 30 (≈ 8.02 µg/mL) | > 64 | > 64 | > 64 | > 64 | > 64 | 16 (≈ 4.28 µg/mL) | COc1ccc2c(c1)CCC(NCc1ccccc1)C2 (stereo not drawn)
30 | > 64 | > 64 | > 64 | > 64 | 8 (≈ 2.27 µg/mL) | > 64 | 8 (≈ 2.27 µg/mL) | COc1ccc(NC2CCc3cc(OC)ccc3C2)cc1 (stereo not drawn)
31 | > 64 | > 64 | > 64 | 32 (≈ 8.62 µg/mL) | 16 (≈ 4.31 µg/mL) | > 64 | 0.25 (≈ 0.0673 µg/mL) | COc1ccc(NC2CCc3c(O)cccc3C2)cc1 (stereo not drawn)
32 | 64 (≈ 15.3 µg/mL) | 64 (≈ 15.3 µg/mL) | > 64 | 64 (≈ 15.3 µg/mL) | 32 (≈ 7.66 µg/mL) | 64 (≈ 15.3 µg/mL) | 8 (≈ 1.91 µg/mL) | Oc1ccc2c(c1)CCC(Nc1ccccc1)C2 (stereo not drawn)
33 | > 64 | > 64 | > 64 | > 64 | 16 (≈ 4.53 µg/mL) | 64 (≈ 18.1 µg/mL) | 0.5 (≈ 0.142 µg/mL) | COc1ccc(NC2CCc3ccc(OC)cc3C2)cc1 (stereo not drawn)
34 | > 64 | > 64 | > 64 | > 64 | > 64 | 64 (≈ 26.6 µg/mL) | 2 (≈ 0.831 µg/mL) | CCCCCCCCCCCCCCCCCCNC1CCc2cccc(O)c2C1 (stereo not drawn)
